The source of these data is ChEMBL document CHEMBL1759875, “Synthesis and biological evaluation of 1-[2-cyano-3,12-dioxooleana-1,9(11)-dien-28-oyl]-4-ethynylimidazole. A novel and highly potent anti-inflammatory and cytoprotective agent” (Bioorg Med Chem Lett, 2011).

SMILES strings stand for the structures. The source made the active and inactive calls. No cut-off for these calls is given here.

Series [1] has as its system RAW264.7. The series can be described thus: Inhibition of NO production in INFgamma-stimulated mouse RAW264.7 cells measured after 24 hrs by Griess reaction method. It is filed as functional, cell-based. Particulars: RAW264.7, 24 h. The method, boiled down:
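RAW 264.7 mouse macrophages were seeded at 30,000 cells/well in triplicate. The next day they were pre-treated for 2 h with DMSO or compound (0–200 nM), then stimulated with IFN-γ for 24 h. Medium NO was measured by Griess reagent and viability by WST-1. IC₅₀ came from suppression of IFN-γ-induced NO normalized to viability.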
For orientation: Griess reagent forms a coloured azo dye with nitrite.

Series [2] concerns the target NAD(P)H dehydrogenase [quinone] 1 (Mus musculus) (UniProt Q64669). Put plainly: Induction of NQO1 activity in mouse Hepa-1c1c7 cells assessed as concentration require to double the specific enzyme activity after 48 hrs. It is filed as cell-based. The method, boiled down:
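Hepa1c1c7 murine hepatoma cells were seeded at 10,000 cells/well and grown 24 h, then exposed to serial dilutions for 48 h. NQO1 specific enzyme activity was measured, and potency was taken as the concentration that doubles it (CD). Each concentration used eight replicate wells; SD was 5–10%.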

The nature of series [3]: Stability of the compound at 4 degC. The format is physicochemical.
The target of series [4] is T1, Heme oxygenase 1 (Mus musculus) (UniProt P14901).
T1 sequence (whole entry): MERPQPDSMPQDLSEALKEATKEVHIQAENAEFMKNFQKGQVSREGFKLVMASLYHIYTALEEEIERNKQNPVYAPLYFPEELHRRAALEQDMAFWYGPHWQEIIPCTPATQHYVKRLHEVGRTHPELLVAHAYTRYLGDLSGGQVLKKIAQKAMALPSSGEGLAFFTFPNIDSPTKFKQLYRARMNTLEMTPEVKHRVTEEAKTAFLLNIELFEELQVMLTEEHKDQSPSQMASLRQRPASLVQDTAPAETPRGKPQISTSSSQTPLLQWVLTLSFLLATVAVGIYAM
Put plainly: Induction of HO1 activity in mouse RAW264.7 cells at 30 to 100 nM after 16 hrs. It is filed as cell-based. An outline of the steps:
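RAW 264.7 mouse macrophages were plated at 100,000 cells/well and treated the next day with DMSO or compound for 16 h (overnight). Cells were harvested in tricine sample buffer with b-ME. Lysates were run on SDS–PAGE and immunoblotted for HO-1, with GAPDH as the reference protein.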

NAD(P)H dehydrogenase [quinone] 1 (Mus musculus), sequence (Q64669 whole entry): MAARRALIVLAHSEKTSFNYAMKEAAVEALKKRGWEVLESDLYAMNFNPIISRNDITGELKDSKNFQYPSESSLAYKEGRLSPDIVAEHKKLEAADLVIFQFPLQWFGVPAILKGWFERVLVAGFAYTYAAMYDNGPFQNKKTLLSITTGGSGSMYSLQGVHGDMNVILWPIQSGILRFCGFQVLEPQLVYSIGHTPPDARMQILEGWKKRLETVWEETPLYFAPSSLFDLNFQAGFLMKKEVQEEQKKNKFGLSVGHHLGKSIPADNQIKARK

For orientation: IC50 means the midpoint of a concentration-inhibition curve. In series [1], `C#Cc1nccn1C(=O)[C@]12CCC(C)(C)C[C@H]1[C@H]1C(=O)C=C3[C@@]4(C)C=C(C#N)C(=O)C(C)(C)[C@@H]4CC[C@@]3(C)[C@]1(C)CC2` came in with an IC50 of 2.3 nM. In addition, the CD in series [2] amounted to 0.9 nM. Moreover, the Stability in series [3] is on record as 3 yr. Besides, in series [4], the outcome was Active.
In series [1], `CC#Cc1nc(C)cn1C(=O)[C@]12CCC(C)(C)C[C@H]1[C@H]1C(=O)C=C3[C@@]4(C)C=C(C#N)C(=O)C(C)(C)[C@@H]4CC[C@@]3(C)[C@]1(C)CC2` displayed an IC50 of 2 nM. The CD in series [2] was found to be 0.4 nM. In addition, in series [3], the Stability was 3 yr. In series [4], the result was Active.
Take `C#Cc1cn(C(=O)[C@]23CCC(C)(C)C[C@H]2[C@H]2C(=O)C=C4[C@@]5(C)C=C(C#N)C(=O)C(C)(C)[C@@H]5CC[C@@]4(C)[C@]2(C)CC3)cn1`: the IC50 in series [1] stood at 1.4 nM. Further, the CD in series [2] was 0.4 nM. Moreover, in series [3], the Stability is 3 yr. Further, the outcome in series [4] was Active.
In the case of `CC1(C)CC[C@]2(C(=O)n3cnc(C#Cc4ccccc4)c3)CC[C@]3(C)[C@H](C(=O)C=C4[C@@]5(C)C=C(C#N)C(=O)C(C)(C)[C@@H]5CC[C@]43C)[C@@H]2C1`, the IC50 in series [1] came out at 7.8 nM.
Consider `CC1(C)CC[C@]2(C(=O)n3ccnc3)CC[C@]3(C)[C@H](C(=O)C=C4[C@@]5(C)C=C(C#N)C(=O)C(C)(C)[C@@H]5CC[C@]43C)[C@@H]2C1`, for which half-maximal inhibition in series [1] (IC50) required 0.6 nM. In addition, in series [2], the CD came out at 0.2 nM. In series [3], the Stability stood at 1 yr.
As to `CC1(C)CC[C@]2(C(=O)n3ccnc3C#Cc3ccccc3)CC[C@]3(C)[C@H](C(=O)C=C4[C@@]5(C)C=C(C#N)C(=O)C(C)(C)[C@@H]5CC[C@]43C)[C@@H]2C1`, in series [1], 4 nM corresponded to half-maximal inhibition (IC50). Moreover, in series [2], the CD was found to be 1.2 nM. This molecule also came in with a Stability in series [3] of 3 yr. In addition, the outcome in series [4] was Active.
Consider `CC1(C)CC[C@]2(C(=O)O)CC[C@]3(C)[C@H](C(=O)C=C4[C@@]5(C)C=C(C#N)C(=O)C(C)(C)[C@@H]5CC[C@]43C)[C@@H]2C1` [BARDOXOLONE], for which the IC50 in series [1] turned out to be 11 nM. For the same molecule, the CD in series [2] was determined as 3 nM.
